Common to all, as to assay type: functional, organism-based
For experiment [1], the system named is Mus musculus. In words: Compound was evaluated for antitumor activity (RTV) in PNX/109/TC carcinoma Xenograft, at a dosage 10 mg/kg on day 21. The arrangement: dose 10 mg/kg. The essentials: (§1)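 PXN/109/TC (CH1) ovarian tumor fragments implanted subcutaneously in nude mice flanks; established palpable tumors, groups of 6 (controls 10). Dosed intraperitoneally as suspension in arachis oil on days 0, 7, 14, 21. Tumors measured days 0, 7, 14, 21, 28. RTV = 100(mean tumor volume at assessment)/(mean start volume).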

Experiment [2] relates to Mus musculus. Description: Compound was evaluated for antitumor activity (RTV) in HT1376 carcinoma Xenograft, at a dosage 25 mg/kg on day 7. The arrangement: dose 25 mg/kg. The essentials: (§2)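 HT1376 tumor fragments implanted subcutaneously in nude mice flanks; mice with established palpable tumors randomized into groups of 6 (controls 10). Compounds given intraperitoneally as suspensions in 0.5% carboxymethylcellulose in 0.9% saline, on days 0, 7, 14 and 21. Tumor dimensions on days 0, 7, 14, 21, 28. RTV = 100(mean tumor volume at assessment)/(mean start volume).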

Experiment [3] concerns Mus musculus. Description: Compound was evaluated for antitumor activity (RTV) in HT1376 carcinoma Xenograft, at a dosage 12.5 mg/kg on day 28. Further details: dose 12.5 mg/kg. The essentials: as §2
Experiment [4] deals with Mus musculus. Description: Compound was evaluated for antitumor activity (T/C) in HT1376 carcinoma Xenograft, at a dosage 25 mg/kg on day 14. Further details: dose 25 mg/kg. The essentials:
(§3)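 Subcutaneous HT1376 xenografts in nude mice, 6 per treated group and 10 controls. Intraperitoneal dosing as suspensions in 0.5% carboxymethylcellulose/0.9% saline on days 0, 7, 14, 21; tumors measured weekly to day 28. T/C = RTV of treated group / RTV of untreated control group; significance by t-test at the 5% level.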

The test system of experiment [5] is Mus musculus. Description: Compound was evaluated for antitumor activity (T/C) in PNX/109/TC carcinoma Xenograft, at a dosage 10 mg/kg on day 14. The arrangement: dose 10 mg/kg. The essentials:
(§4)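 PNX/109/TC (CH1) ovarian tumor fragments implanted subcutaneously in the flanks of nude mice. Once tumors were palpable, mice were randomized into 6 per treated group and 10 controls. Dosing was ip in arachis oil on days 0, 7, 14 and 21, at the MTD and two 2-fold dilutions, with tumor dimensions taken on days 0, 7, 14, 21 and 28. T/C is treated RTV over control RTV, with RTV relative to start volume.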

The test system of experiment [6] is Mus musculus. Description: Compound was evaluated for antitumor activity (RTV) in HT1376 carcinoma Xenograft, at a dosage 25 mg/kg on day 28. Further details: dose 25 mg/kg. The essentials: as §2
Experiment [7] has as its system Mus musculus. Description: Compound was evaluated for antitumor activity (T/C) in HT1376 carcinoma Xenograft, at a dosage 6.25 mg/kg on day 14. Further details: dose 6.25 mg/kg. The essentials:
(§5)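 Nude mice carrying subcutaneous flank HT1376 fragments; treatment began once tumors were established and palpable, randomized into groups of 6 treated and 10 control mice. Dosing was ip as a suspension in 0.5% carboxymethylcellulose in 0.9% saline on days 0, 7, 14 and 21, at the MTD and two 2-fold dilutions. Tumors were measured on days 0-28. RTV = 100(mean volume at assessment)/(mean start volume); T/C = treated RTV/control RTV.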

Experiment [8] relates to Mus musculus. Description: Compound was evaluated for antitumor activity (T/C) in HT1376 carcinoma Xenograft, at a dosage 6.25 mg/kg on day 28. The arrangement: dose 6.25 mg/kg. The essentials: as §5
For experiment [9], the system named is Mus musculus. In words: Compound was evaluated for antitumor activity (RTV) in PNX/109/TC carcinoma Xenograft, at a dosage 20 mg/kg on day 14. The arrangement: dose 20 mg/kg. The essentials: as §1
Experiment [10] concerns Mus musculus. In words: Compound was evaluated for antitumor activity (RTV) in PNX/109/TC carcinoma Xenograft, at a dosage 5 mg/kg fon day 7. Further details: dose 5 mg/kg. The essentials:
as §1

In experiment [11] the test system is Mus musculus. In words: Compound was evaluated for antitumor activity (T/C) in PNX/109/TC carcinoma Xenograft, at a dosage 5 mg/kg on day 14. Further details: dose 5 mg/kg. The essentials:
as §4

The subject of experiment [12] is Mus musculus. Description: Compound was evaluated for antitumor activity (T/C) in HT1376 carcinoma Xenograft, at a dosage 12.5 mg/kg on day 28. The arrangement: dose 12.5 mg/kg. The essentials: as §3
In experiment [13] the test system is Mus musculus. Description: Compound was evaluated for antitumor activity (RTV) in PNX/109/TC carcinoma Xenograft, at a dosage 10 mg/kg on day 7. Further details: dose 10 mg/kg. The essentials: as §1
Experiment [14] has as its system Mus musculus. Description: Compound was evaluated for antitumor activity (T/C) in HT1376 carcinoma Xenograft, at a dosage 12.5 mg/kg on day 14. The arrangement: dose 12.5 mg/kg. The essentials: as §3
The subject of experiment [15] is Mus musculus. Description: Compound was evaluated for antitumor activity (T/C) in PNX/109/TC carcinoma Xenograft, at a dosage 10 mg/kg on day 7. The arrangement: dose 10 mg/kg. The essentials: as §4
For experiment [16], the system named is Mus musculus. Description: Compound was evaluated for antitumor activity (RTV) in PNX/109/TC carcinoma Xenograft, at a dosage 5 mg/kg on day 14. Further details: dose 5 mg/kg. The essentials: as §1

Experimental findings from ChEMBL document CHEMBL1129059, “Antitumor properties of some 2-[(dimethylamino)methyl]phenylgold(III) complexes” (J Med Chem, 1996) are described below.

As to “Acetato[2-(dimethylamino)methyl]phenyl-C,N]gold-(III)”, the RTV in the experiment with Mus musculus [1] came out at 515; with Mus musculus [2] it was 258; in the experiment on Mus musculus [3], 1080; in the experiment with Mus musculus [6] it was 870; in the experiment with Mus musculus [9] it was 200; in the experiment on Mus musculus [10], 160. In addition, the results for the RTV with Mus musculus [13] and in the experiment on Mus musculus [16] were 173 and 282, respectively. For the same substance, the T/C amounted to 0.9 in the experiment with Mus musculus [4]; 0.9 in the experiment on Mus musculus [5]; 1.43 in the experiment with Mus musculus [7]; 1.16 in the experiment on Mus musculus [8]; 0.8 in the experiment with Mus musculus [11]; 0.75 in the experiment on Mus musculus [12]. Besides, the T/C in the experiment with Mus musculus [14] is 0.98; with Mus musculus [15], 0.76.
